In ChEMBL document CHEMBL1811823, “Quinazolinone linked pyrrolo[2,1-c][1,4]benzodiazepine (PBD) conjugates: Design, synthesis and biological evaluation as potential anticancer agents” (2010):
Active and inactive are the calls of the source. The rule behind the calls is not given here.

Key:
A-375 [1] = assay: Cell cycle arrest in human A375 cells assessed as decrease in G2/M phase at 4 uM after 24 hrs by propidium iodide staining based flow cytometry; assay type: functional; design: scale not given: the % may be the effect or the level left
Method in brief: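 A375 melanoma cells (DMEM, 10% FCS, 37 °C, 5% CO2) seeded at 5×10^5 per dish and grown 24 h, then exposed to 0–4 µM for 24 h. Harvested with trypsin-EDTA, fixed in ice-cold 70% ethanol, RNase A treated (1 mg/ml, 37 °C, 30 min), stained with propidium iodide and analysed by flow cytometry for phase distribution.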

NCI-H23 = assay: Growth inhibition of human NCI-H23 cells by NCI anti-cancer screening method; assay type: functional
BT-549 = assay: Growth inhibition of human BT549 cells by NCI anti-cancer screening method; assay type: functional
MDA-MB-435 = assay: Growth inhibition of human MDA-MB-435 cells by NCI anti-cancer screening method; assay type: functional
OVCAR-8 = assay: Growth inhibition of human OVCAR8 cells by NCI anti-cancer screening method; assay type: functional
ACHN = assay: Growth inhibition of human ACHN cells by NCI anti-cancer screening method; assay type: functional
HT-29 = assay: Growth inhibition of human HT-29 cells by NCI anti-cancer screening method; assay type: functional
A-375 [2] = assay: Induction of apoptosis in human A375 cells assessed as sub-G1 phase accumulation at 4 uM after 24 hrs by propidium iodide staining based flow cytometry; assay type: functional
Method in brief: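 A375 cells (5×10^5 per 60 mm dish) were grown 24 h, then treated 24 h at 0–4 µM. Cells were harvested with trypsin-EDTA, fixed in ice-cold 70% ethanol for 30 min at 4 °C, treated with RNase A (1 mg/ml) for 30 min at 37 °C, and stained with propidium iodide. Cell-cycle distribution, including the sub-G1 fraction, was measured by flow cytometry. DMSO-exposed cells were the control.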

NCI-H460 = assay: Growth inhibition of human NCI-H460 cells by NCI anti-cancer screening method; assay type: functional
A-375 [3] = assay: Decrease in Bcl-2 mRNA expression in human A375 cells at 4 uM after 24 hrs by RT-PCR
NCI-H226 = assay: Growth inhibition of human NCI-H226 cells by NCI anti-cancer screening method; assay type: functional
SN12C = assay: Growth inhibition of human SN12C cells by NCI anti-cancer screening method; assay type: functional
A-375 [4] = assay: Inhibition of NF-kappaB signaling in human A375 cells at 4 uM after 24 hrs by Western blot; assay type: cell-based
Method in brief: (§1)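 A375 cells (DMEM, 10% FCS, 37 °C, 5% CO2) were treated at 4 µM for 24 h. Lysates were loaded at 30 µg protein/lane on 12% SDS-PAGE and transferred to PVDF. Membranes were blocked 2 h in TBST, incubated with primary antibody overnight at 4 °C (p53 1:100, p27 1:500, NF-κB p65 1:500), then HRP secondary 1 h, with chemiluminescent detection. β-actin was the loading control; untreated and DMSO controls were run.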

MOLT-4 = assay: Growth inhibition of human MOLT4 cells by NCI anti-cancer screening method; assay type: functional
SNB-19 = assay: Growth inhibition of human SNB19 cells by NCI anti-cancer screening method; assay type: functional
CAKI-1 = assay: Growth inhibition of human Caki1 cells by NCI anti-cancer screening method; assay type: functional
COLO 205 = assay: Growth inhibition of human COLO205 cells by NCI anti-cancer screening method; assay type: functional
NCI/ADR-RES = assay: Growth inhibition of human NCI/ADR-RES cells by NCI anti-cancer screening method; assay type: functional
A-375 [5] = assay: Decrease in CDK2 protein expression in human A375 cells at 4 uM after 24 hrs by Western blot; assay type: functional, cell-based
Method in brief: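 A375 cells treated at 4 µM for 24 h, lysed, protein quantified by Bradford. 30 µg/lane run on 12% SDS-PAGE and transferred to PVDF. Blocked 2 h in TBST with 5% blocker. Probed with rabbit polyclonal CDK2 antibody (1:500) overnight at 4 °C, then HRP secondary (1:2000) 1 h. Chemiluminescent detection; β-tubulin loading control; untreated and DMSO controls.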

CCRF-CEM = assay: Growth inhibition of human CCRF-CEM cells by NCI anti-cancer screening method; assay type: functional
Nucleic Acid = assay: Binding affinity to calf thymus DNA assessed as change in melting temperature at 20 uM at pH 7 incubated for 18 hrs at 37 degC by thermal denaturation assay; assay type: nucleic-acid assay; conditions: Bos taurus
Method in brief: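 CT-DNA (100 µM in phosphate) with 20 µM ligand, 1:5 [PBD]/[DNA], in 10 mM sodium phosphate/1 mM Na2EDTA buffer pH 7.00. Ligand added from methanol solution; incubated at 37 °C for 0 or 18 h. A260 monitored while heating 1 °C/min over 40–90 °C. Tm taken from d(A260)/dT maxima; ΔTm = Tm(DNA+PBD) − Tm(DNA alone). Values are means of at least three determinations, corrected for methanol cosolvent.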

A-375 [6] = assay: Increase in p53 protein expression in human A375 cells at 4 uM after 24 hrs by Western blot; assay type: functional, cell-based; method in brief: as §1
SW-620 = assay: Growth inhibition of human SW620 cells by NCI anti-cancer screening method; assay type: functional
EKVX = assay: Growth inhibition of human EKVX cells by NCI anti-cancer screening method; assay type: functional
T47D = assay: Growth inhibition of human T47D cells by NCI anti-cancer screening method; assay type: functional
M14 = assay: Growth inhibition of human M14 cells by NCI anti-cancer screening method; assay type: functional
SK-MEL-28 = assay: Growth inhibition of human SK-MEL-28 cells by NCI anti-cancer screening method; assay type: functional
A-375 [7] = assay: Increase in p21 mRNA expression in human A375 cells at 4 uM after 24 hrs by RT-PCR; assay type: functional, cell-based
Method in brief: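 RT-PCR on RNA from A375 cells treated 24 h at 4 µM, using Bcl-2- or p21-specific primers with GAPDH as internal control. Products were visualized on 1% agarose gels stained with ethidium bromide. Untreated and DMSO-treated cells served as controls.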

SK-MEL-2 = assay: Growth inhibition of human SK-MEL-2 cells by NCI anti-cancer screening method; assay type: functional
Malme-3M = assay: Growth inhibition of human MALME-3M cells by NCI anti-cancer screening method; assay type: functional
NCI = assay: Growth inhibition of human RXF393 cells by NCI anti-cancer screening method; assay type: functional

COc1cc2c(cc1OCCCCCOc1ccc(-n3c(C)nc4ccccc4c3=O)cc1)N=C[C@@H]1CCCN1C2=O
Activity (A-375 [1]): 9.15%
GI50 (NCI-H23): 230 nM
GI50 (BT-549): 110 nM
GI50 (MDA-MB-435): 160 nM
GI50 (OVCAR-8): 340 nM
GI50 (ACHN): 290 nM
GI50 (HT-29): 260 nM
Activity (A-375 [2]): 31.52%
GI50 (NCI-H460): 200 nM
Decrease in Bcl-2 mRNA expression (A-375 [3]): Active
GI50 (NCI-H226): 160 nM
GI50 (SN12C): 240 nM
inhibition (A-375 [4]): Active
GI50 (MOLT-4): 190 nM
GI50 (SNB-19): 280 nM
GI50 (CAKI-1): 190 nM
GI50 (COLO 205): 180 nM
GI50 (NCI/ADR-RES): 1730 nM
Activity (A-375 [5]): Active
GI50 (CCRF-CEM): 160 nM
ΔTm (Nucleic Acid): 2.3 °C
Activity (A-375 [6]): Active
GI50 (SW-620): 160 nM
GI50 (EKVX): 870 nM
GI50 (T47D): 170 nM
GI50 (M14): 170 nM
GI50 (SK-MEL-28): 200 nM
Activity (A-375 [7]): Active
GI50 (SK-MEL-2): 420 nM
GI50 (Malme-3M): 230 nM
GI50 (NCI): 210 nM
